Active and inactive are the calls of the source. No cut-off for these calls is given here. Where a SMILES comes first, the peptide text is derived from it. The star is where a group is joined. Propyl(2R-PamO,3-PamO) = CCCCCCCCCCCCCCCC(=O)OC[C@H](C*)OC(=O)CCCCCCCCCCCCCCC; X1 = CCCCCCCCCCCCCCCC(=O)OC[C@H](C*)OC(=O)CCCCCNC(=O)CCCCCCCC; X2 = CCCCCCCCCCCCCCCC(=O)OC[C@H](C*)OC(=O)CCNC(=O)CCCCCCCCCCC; X3 = CCCCCCCCCCCCCCCC(=O)OC[C@H](C*)OC(=O)CCCNC(=O)CCCCCCCCCC; X4 = CCCCCCCCCCCCCCCC(=O)OC[C@H](C*)OC(=O)CCCCCCNC(=O)CCCCCCC; X5 = CCCCCCCCCCCCCCCC(=O)OC[C@H](C*)OC(=O)CCCCNC(=O)CCCCCCCCC; X6 = CCCCCCCCCCCCCCCC(=O)O[C@H](COC(=O)CCCCCCCCCCNC(=O)CCC)C*; X7 = CCCCCCCCCCCCCCCC(=O)O[C@H](COC(=O)CCCCCCCCNC(=O)CCCCC)C*; X8 = CCCCCCCCCCCCCCCC(=O)O[C@H](COC(=O)CCCCCCCCCCCNC(=O)CC)C*; X9 = CCCCCCCCCCCCCCCC(=O)O[C@H](COC(=O)CCCCCCCCCNC(=O)CCCC)C*
Key:
[1] = molecular target: Toll-like receptor 2 (Homo sapiens, UniProt O60603); assay: Inhibition of biotin labelled Pam2CSK4 binding to His tagged human TLR2 after 45 mins by AlphaScreen assay
Toll-like receptor 2 (Homo sapiens, UniProt O60603), sequence (O60603 whole entry): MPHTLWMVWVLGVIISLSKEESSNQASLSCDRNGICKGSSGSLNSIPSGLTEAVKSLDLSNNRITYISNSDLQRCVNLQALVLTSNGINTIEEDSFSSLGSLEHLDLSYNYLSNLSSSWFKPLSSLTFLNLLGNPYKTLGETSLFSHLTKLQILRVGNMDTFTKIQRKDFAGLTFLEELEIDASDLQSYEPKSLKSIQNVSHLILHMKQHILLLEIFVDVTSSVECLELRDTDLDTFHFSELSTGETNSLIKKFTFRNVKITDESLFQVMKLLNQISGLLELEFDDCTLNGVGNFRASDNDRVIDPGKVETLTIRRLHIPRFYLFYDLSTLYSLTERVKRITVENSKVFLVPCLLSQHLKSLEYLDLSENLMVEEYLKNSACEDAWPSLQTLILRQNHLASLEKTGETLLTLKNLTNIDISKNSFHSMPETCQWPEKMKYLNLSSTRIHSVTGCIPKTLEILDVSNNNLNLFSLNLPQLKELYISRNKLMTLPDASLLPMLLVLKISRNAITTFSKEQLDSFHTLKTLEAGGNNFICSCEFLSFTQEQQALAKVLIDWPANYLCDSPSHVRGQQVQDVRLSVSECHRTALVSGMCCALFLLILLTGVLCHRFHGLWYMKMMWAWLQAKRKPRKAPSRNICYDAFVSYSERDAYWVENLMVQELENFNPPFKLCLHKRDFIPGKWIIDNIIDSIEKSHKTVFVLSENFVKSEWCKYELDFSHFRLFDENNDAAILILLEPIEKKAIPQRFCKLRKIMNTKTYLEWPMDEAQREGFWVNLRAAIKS
In short: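 Competitive binding was measured by AlphaScreen using His-tagged human TLR2 protein and biotinylated Pam2CSK4 as the tracer ligand. Competing ligands displace Pam2CSK4-biotin and lower the luminescent proximity signal.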

[2] = molecular target: Toll-like receptor 2 (Mus musculus, UniProt Q9QUN7); assay: Inhibition of biotin labelled Pam2CSK4 binding to mouse TLR2 Fc chimera protein after 45 mins by AlphaScreen assay
Toll-like receptor 2 (Mus musculus, UniProt Q9QUN7), sequence (Q9QUN7 whole entry): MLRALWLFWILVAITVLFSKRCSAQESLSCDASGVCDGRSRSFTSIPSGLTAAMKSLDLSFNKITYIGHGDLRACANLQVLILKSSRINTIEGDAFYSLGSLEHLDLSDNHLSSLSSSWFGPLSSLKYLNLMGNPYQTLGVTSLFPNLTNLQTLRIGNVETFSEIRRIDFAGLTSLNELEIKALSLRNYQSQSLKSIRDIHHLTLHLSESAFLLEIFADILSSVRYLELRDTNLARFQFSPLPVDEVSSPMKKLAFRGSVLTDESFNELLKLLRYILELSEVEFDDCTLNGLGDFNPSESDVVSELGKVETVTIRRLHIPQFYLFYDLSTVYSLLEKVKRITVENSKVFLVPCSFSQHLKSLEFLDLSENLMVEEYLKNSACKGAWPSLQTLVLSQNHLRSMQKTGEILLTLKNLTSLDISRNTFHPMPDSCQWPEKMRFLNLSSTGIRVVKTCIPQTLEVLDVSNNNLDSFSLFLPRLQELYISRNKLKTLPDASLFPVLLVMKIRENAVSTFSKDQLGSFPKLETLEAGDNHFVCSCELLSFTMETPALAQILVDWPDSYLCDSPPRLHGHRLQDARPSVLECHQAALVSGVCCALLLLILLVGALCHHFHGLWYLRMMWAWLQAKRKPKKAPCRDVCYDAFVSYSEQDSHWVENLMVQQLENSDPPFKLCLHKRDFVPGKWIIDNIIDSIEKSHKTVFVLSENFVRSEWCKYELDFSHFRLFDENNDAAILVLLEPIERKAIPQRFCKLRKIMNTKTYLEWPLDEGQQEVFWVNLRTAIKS

[3] = test system: THP-1; assay: Immunostimulatory activity in human THP1 cells assessed as increase in TNF-alpha production at 1 to 100 nM after 24 hrs by ELISA; type: functional, cell-based
[4] = test system: RAW264.7; assay: Immunostimulatory activity in mouse RAW264.7 cells assessed as increase in TNF-alpha production at 1 to 100 nM after 24 hrs by ELISA; type: functional, cell-based
[5] = test system: THP-1; assay: Immunostimulatory activity in human THP1 cells assessed as increase in IL-6 production at 1 to 100 nM after 24 hrs by ELISA; type: functional, cell-based
In short: (§1)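 PMA-differentiated THP-1 human monocytic cells were incubated with a range of ligand concentrations. Secreted IL-6 was measured by ELISA. Data are mean ± standard error of triplicate values, and similar results were obtained in two or three independent experiments.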

[6] = test system: RAW264.7; assay: Immunostimulatory activity in mouse RAW264.7 cells assessed as increase in IL-6 production at 1 to 100 nM after 24 hrs by ELISA; type: functional, cell-based
In short: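 Murine RAW264.7 macrophages were incubated with various ligand concentrations, and secreted IL-6 was quantified by ELISA. Values are mean ± standard error of triplicates, with results reproduced in two or three independent experiments.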

[7] = test system: THP-1; assay: Immunostimulatory activity in human THP1 cells assessed as increase in IL-6 production after 24 hrs by ELISA; type: functional, cell-based; in short: as §1
[8] = test system: THP-1; assay: Immunostimulatory activity in human THP1 cells assessed as increase in TNF-alpha production after 24 hrs by ELISA; type: functional, cell-based

Row | IC50 [1] | IC50 [2] | SMILES | Activity [3] | Activity [4] | Activity [5] | Activity [6] | Activity [7] | Activity [8]
1 | 0.426 to 0.55 µM | 0.349 µM | CCCCCCCCCCCCCCCC(=O)OC[C@H](CSC[C@H](N)C(=O)N[C@@H](CO)C(=O)N[C@@H](CCCCN)C(=O)N[C@@H](CCCCN)C(=O)N[C@@H](CCCCN)C(=O)N[C@@H](CCCCN)C(=O)O)OC(=O)CCCCCCCCCCCCCCC (H-C(Propyl(2R-PamO,3-PamO))SKKKK-OH) | inactive | inactive |  |  |  | 
2 | 4.75 µM | 4.75 µM | CCCCCCCCCCCCCCCC(=O)OC[C@H](CSC[C@H](N)C(=O)N[C@@H](CO)C(=O)N[C@@H](CCCCN)C(=O)N[C@@H](CCCCN)C(=O)N[C@@H](CCCCN)C(=O)N[C@@H](CCCCN)C(=O)O)OC(=O)CCCCCNC(=O)CCCCCCCC (H-C(X1)SKKKK-OH) | Active | Active | Active | Active |  | 
3 | 1.68 µM | 1.04 µM | CCCCCCCCCCCCCCCC(=O)OC[C@H](CSC[C@H](N)C(=O)N[C@@H](CO)C(=O)N[C@@H](CCCCN)C(=O)N[C@@H](CCCCN)C(=O)N[C@@H](CCCCN)C(=O)N[C@@H](CCCCN)C(=O)O)OC(=O)CCNC(=O)CCCCCCCCCCC (H-C(X2)SKKKK-OH) | Active | Active | Active | Active |  | 
4 | 1.96 µM | 1.38 µM | CCCCCCCCCCCCCCCC(=O)OC[C@H](CSC[C@H](N)C(=O)N[C@@H](CO)C(=O)N[C@@H](CCCCN)C(=O)N[C@@H](CCCCN)C(=O)N[C@@H](CCCCN)C(=O)N[C@@H](CCCCN)C(=O)O)OC(=O)CCCNC(=O)CCCCCCCCCC (H-C(X3)SKKKK-OH) | Active | Active | Active | Active |  | 
5 | 3.37 µM | 5.69 µM | CCCCCCCCCCCCCCCC(=O)OC[C@H](CSC[C@H](N)C(=O)N[C@@H](CO)C(=O)N[C@@H](CCCCN)C(=O)N[C@@H](CCCCN)C(=O)N[C@@H](CCCCN)C(=O)N[C@@H](CCCCN)C(=O)O)OC(=O)CCCCCCNC(=O)CCCCCCC (H-C(X4)SKKKK-OH) | Active | Active | Active | Active |  | 
6 | 4.65 µM | 5.61 µM | CCCCCCCCCCCCCCCC(=O)OC[C@H](CSC[C@H](N)C(=O)N[C@@H](CO)C(=O)N[C@@H](CCCCN)C(=O)N[C@@H](CCCCN)C(=O)N[C@@H](CCCCN)C(=O)N[C@@H](CCCCN)C(=O)O)OC(=O)CCCCNC(=O)CCCCCCCCC (H-C(X5)SKKKK-OH) | Active | Active | Active | Active |  | 
7 | 4.36 µM |  | CCCCCCCCCCCCCCCC(=O)O[C@H](COC(=O)CCCCCCCCCCNC(=O)CCC)CSC[C@H](N)C(=O)N[C@@H](CO)C(=O)N[C@@H](CCCCN)C(=O)N[C@@H](CCCCN)C(=O)N[C@@H](CCCCN)C(=O)N[C@@H](CCCCN)C(=O)O (H-C(X6)SKKKK-OH) |  |  |  |  | Dose-dependent effect | Dose-dependent effect
8 | 7.52 µM |  | CCCCCCCCCCCCCCCC(=O)O[C@H](COC(=O)CCCCCCCCNC(=O)CCCCC)CSC[C@H](N)C(=O)N[C@@H](CO)C(=O)N[C@@H](CCCCN)C(=O)N[C@@H](CCCCN)C(=O)N[C@@H](CCCCN)C(=O)N[C@@H](CCCCN)C(=O)O (H-C(X7)SKKKK-OH) |  |  |  |  | Dose-dependent effect | Dose-dependent effect
9 | 3.94 µM |  | CCCCCCCCCCCCCCCC(=O)O[C@H](COC(=O)CCCCCCCCCCCNC(=O)CC)CSC[C@H](N)C(=O)N[C@@H](CO)C(=O)N[C@@H](CCCCN)C(=O)N[C@@H](CCCCN)C(=O)N[C@@H](CCCCN)C(=O)N[C@@H](CCCCN)C(=O)O (H-C(X8)SKKKK-OH) |  |  |  |  | Dose-dependent effect | Dose-dependent effect
10 | 6.43 µM |  | CCCCCCCCCCCCCCCC(=O)O[C@H](COC(=O)CCCCCCCCCNC(=O)CCCC)CSC[C@H](N)C(=O)N[C@@H](CO)C(=O)N[C@@H](CCCCN)C(=O)N[C@@H](CCCCN)C(=O)N[C@@H](CCCCN)C(=O)N[C@@H](CCCCN)C(=O)O (H-C(X9)SKKKK-OH) |  |  |  |  | Dose-dependent effect | Dose-dependent effect

From ChEMBL document CHEMBL4219181, “Site-specific effect of polar functional group-modification in lipids of TLR2 ligands for modulating the ligand immunostimulatory activity” (Bioorg Med Chem Lett, 2018)
